System: MS2 coat protein
Assay: apparent Kd, MS2 coat protein; higher = weaker binding; RNA-MaP array; FMN 200 µM where present
Summary of the method: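 Apparent Kd: the median of filtered binding-curve fits from single clusters. Designs were transcribed on Illumina sequencing-chip clusters by stalled E. coli RNA polymerase and titrated with SNAP-549-labelled MS2 coat protein from 0.7 or 1.5 nM, doubling to 3 µM, in 100 mM Tris-HCl pH 7.5, 80 mM KCl, 4 mM MgCl2, BSA, DTT, yeast tRNA and Tween-20. Each series ran without and then with constant ligand, and green signal was normalised to red-channel RNA signal and control-cluster median Fmax.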

[1] = designed as: ON switch for flavin mononucleotide, no ligand
[2] = ligand present: flavin mononucleotide, designed as: ON switch for flavin mononucleotide
[3] = designed as: OFF switch for flavin mononucleotide, no ligand
[4] = ligand present: flavin mononucleotide, designed as: OFF switch for flavin mononucleotide

Row | Sequence | apparent Kd [1] [nM] | apparent Kd [2] [nM] | apparent Kd [3] [nM] | apparent Kd [4] [nM]
1 | CUGGAAGUCGUAGGAUAUGGUGAUGUACAUGAGGAUCACCCAUGUCCGUCUUCUCUCACAAGAUGCCAGAAGGACGACUUCCGG | 625 | 101 | – | –
2 | GAACUGAGGCAAAGCUUUAGUCGUACAUGAGGAUCACCCAUGUAGGAUAUGGUAGGCUUUGCUUACCAGAAGGACAGAGUGAUC | – | – | 102 | 139
3 | AUGGAUAUCACAGGAUAUGCUAAGGAUACCUUAGCAGAAGGGUGAUCCAUCCUAUGGCUGUACAUGAGGAUCACCCAUGUGUCA | 331 | 41.4 | – | –
4 | AUACAUACAAAGUUACAUGAGGAUCACCCAUGUUUAUUGGGAAGAAGGGUAACAUUAUUAGAUGUAUAGGAUAUUUCACAAUUG | 537 | 275 | – | –
5 | UGAUGAGGUUAGAAGGUACAGAGUAGUGGACCAAACAUGAGGAUCACCCAUGUCAUGGGAGGGAGUAAGGAUAUAAAGUUGUAG | – | – | 63.7 | 51.2
6 | UUCCGGCGUGUAGGAUAUGGAUCCGAUUAGGAUCCAGAAGGACAUGAGGAUCACCCAUGUACAUGUAAACAGUCAUCACCGGAU | – | – | 8.09 | 40.2
7 | GCUUGUAGAGGAUAUACAAGGGCCUUAGCGGAAAACUCCGCACAUGAGGAUCACCCAUGUAGAAGGCUACCACC | – | – | 16.1 | 97.9
8 | AUAUCCUAGAUAGGAUAUACUGAGGUUGAAUGGGUAGAAGGAUCGUUAGGGAAGACUACAUGAGGAUCACCCAUGUUGUGUAUU | 218 | 182 | – | –
9 | UAGGACGUCGUAGGAUAUGUAGGAUAUUCCUACAUGAGGAUCACCCAUGUUGACAUGGAAGAAGGACAGAAGGACGAUGUCCAU | 224 | 4.61 | – | –
10 | ACACCGUCAGGAUAUUGGAAGACACCCAGGAGGGUGCCUUUCGAGAAGGGACAUGAGGAUCACCCAUGUGCAGU | – | – | 27.9 | 58.6
11 | CAGGACCUUGAGGAUAUGUGACGAUUAUCGUUCAUAGAAGGUAAGACAUGAGGAUCACCCAUGUCCUGGCAUAA | – | – | 15.1 | 15.1
12 | GGUCGUCUCAUUAACAUGAGGAUCACCCAUGUCAAAAGACAUGAGGAUAUGGAUCCUAAUUGGAUCCAGAAGGCAUGGACGACC | 1110 | 60.4 | – | –
13 | GCCUGCUGGCGAGGAUAUUCUGUGCGGUUCCGGCUCGUGUCUGUUACAUGAGGAUCACCCAUGUGGGAGAAGGUGUCUGCGGCC | – | – | 7.66 | 8.34
14 | UCACAGGGAGGAUAUACAUGAGGAUCACCCAUGUGAAUCUUCGACCUGCAGGUACUUUGUAGAAGGCCCAGUGG | – | – | 107 | 123
15 | UAGCAAACGACCUGUGUGUGACAUGAGGAUCACCCAUGUUAGAGAAGGCCGAUAGCGCCGCGUACGGAGGAUAUCUGACAGGGA | – | – | 24.1 | 30.3
16 | CUGUUUCGUGUAGGAUAUGCAUAUUCCCAUUAUGCAGAAGGACAUGAGGAUCACCCAUGUAUGUUAUUAUCAUGUGUUACAUGC | – | – | 51 | 432
17 | AUUACGUCAGGAUAUCUGAUGUCUAACUUCGGUUAGACAUCAGAGAAGGGACAUGAGGAUCACCCAUGUAAUAG | – | – | 54.5 | 56.2
18 | AACAAGUCAGGAUAUGUUAAAGGUUACGAAAGGGAUAAAGGGCAGAAGGGACAUGAGGAUCACCCAUGUAAUAA | – | – | 58 | 50.2
19 | AAACCACAUGAGGAUCACCCAUGUCAAGAGAGACUAGGAUAUCUGAAUUAAUUAAAUUAAGGAGAAGGAGUGAAAA | 121 | 64.8 | – | –

Row | Sequence | apparent Kd [1] [nM] | apparent Kd [2] [nM] | apparent Kd [3] [nM] | apparent Kd [4] [nM]
20 | CUGUUAUAGGUCCAGAAUUACAACAUGAGGAUCACCCAUGUGCAGGAUAUCGAGUUAAUUUUCAACGAGAAGGGCAUAGUCACG | – | – | 35.9 | 67.6
21 | UUGGACGUCGUAGGAUAUGUAGGAUAUUCCUACAUGAGGAUCACCCAUGUUGACAUGGAAGAAGGACGGAAGGACGAUGUCCAU | 899 | 18.9 | – | –
22 | ACAUUUAUAUCAGGAUAUACAAUACAAUGAUUAGUAGAAGGGAUUAAUACAUGAGGAUCACCCAUGUCAUGUGUCAUAAUAACC | – | – | 25.8 | 19.6
23 | CCUCAGUAAGGAUAUCAGCUUAAGGAGGUGGUAAAGAGAGCUGAGAAGGUACAUGAGGAUCACCCAUGUUAAAA | – | – | 91.1 | 227
24 | GGAGCACAUGAAUACAUGAGGAUCACCCAUGUCGAAUGAUAUGAGGAUAUGGAUCGGAAAACGAUCUAGAAGGCAUAGUGCUCC | 76.5 | 10.2 | – | –
25 | AAGAAACAUGAGGAUCACCCAUGUGAGGAUAUGAAAAAGAAAAGAAAAGAAAGAAGAAUCAGAAGGCACAAAGG | – | – | 30.8 | 45.1
26 | AGCAUGUAAGGAUAUGCAAGUGGUACGGAUAGUACCAUAAAGCAGAAGGUACAUGAGGAUCACCCAUGUGCUCC | – | – | 36.3 | 66.7
27 | GGCGGGCGAAACAUGAGGAUCACCCAUGUGUUAUAAUUAAUAUAGGAUAUGUUUAUACUUUUUGGGCAGAAGGAUGCGCCUGCC | 97.8 | 67.5 | – | –
28 | UUUUUGUCAGGAUAUGAGUAGUAGUACUAUUGUUUUAUUAUUUAGAAGGGACAUGAGGAUCACCCAUGUUUCUC | – | – | 14.9 | 15.9
29 | CAUGGAACAUAGGAUAUCUCGCGGCUAGGCUGCAGAGAAGGAUGUACAUGAGGAUCACCCAUGUAUGAUCCAAU | – | – | 18.9 | 28.2
30 | GGGAGUGGAGGGAAUAACAUGAGGAUCACCCAUGUAUGGGAGAGAAGGCAGGUCGGAGGGCGAUCUGAGGAUAUUUAGACUCCU | 12.5 | 10.3 | – | –
31 | CACAAAUGGCAGAAGGGACGGACGAUAGUGUAGUCAGGAUAUGCAAAUAGGUAUGGACAUGAGGAUCACCCAUGUCCGUCCUUU | – | 5.27 | – | –
32 | AUCAGCUCGUCAGGAUAUACAUGAUAGAUCGAUUAAUUAAUUAAUUUAACAUGAGGAUCACCCAUGUAGAAGGGACGAGCUGAU | – | – | 68.5 | 67.4
33 | AGCUGUGACGUUACAGUUCCGUUACAUGAGGAUCACCCAUGUCAGGAUAUAUGCACUCUUGAAUCAUAGAAGGGACAGAGGUGG | – | – | 161 | 157
34 | UGAGCAACAGGAUAUAUGUGGCGUCCGUGAGGACGAAGGUUACAUGAGGAUCACCCAUGUAGAAGGGUUGUUCU | – | – | 169 | 366
35 | ACCUUACAUGAGGAUCACCCAUGUCAGGAUAUCUCGGACAGCUGAAAACCAGCCGUCCAGAGAAGGGACGAGGA | – | – | 13.4 | 14.4
36 | UUGGACGUCGUAGGAUAUGUAGGAUCUUCCUACAUGAGGAUCACCCAUGUUGACAUGGAAGAAGGACAGAAGGACGAUGUCCAU | 6.88 | 4.77 | – | –
37 | UUGAUUAUACAAGGAUAUCAAUUGUAUACAAGUCUUACAUGAGGAUCACCCAUGUUAAAUUUUUUUGAGAAGGUGUGUUGUCAG | 33.9 | 28.5 | – | –
38 | UUGUGGGAGCAGGAUAUCUUAGUUUGGUUGUGUGGAGAAGGGCUGACAUGAGGAUCACCCAUGUGGUCCUAGAU | – | – | 24.1 | 29.5

Row | Sequence | apparent Kd [1] [nM] | apparent Kd [2] [nM] | apparent Kd [3] [nM] | apparent Kd [4] [nM]
39 | CUUAUGUGAGGAUAUCAGUAGUAAAAAAAUAAAAUUACUACUGAGAAGGCACAUGAGGAUCACCCAUGUCUUUC | – | – | 33 | 37.8
40 | GCCAGGGAUUCAGGAUAUAUUAGCCGAGGCCGAGUAGAAGGGAAAUCCUGACAUGAGGAUCACCCAUGUCGACCCGCCUUCCUC | 20.5 | 21.1 | – | –
41 | CAGCGAUAGCUGAAUGGUACAUGGGAGGAUAUGGGUUGAUACAUGAGGAUCACCCAUGUUUAAUACUAGAAGGCCCAUGUACCU | 316 | 11 | – | –
42 | AUCCGGAGGGAGAAGGGCUAGGAGGUCCAGCUUAUGUGUGUUGCAACAUGAGGAUCACCCAUGUAGCAGGAUAUCCCUUGUAUA | – | – | 51.2 | 214
43 | AGCAGUACAGGAUAUACAUGAGGAUCACCCAUGUGAAAAUUAAGUGGCGUACCACAAAGUAGAAGGGUACUGCA | – | – | 32 | 117
44 | AGUCAGAGCAGAGGAUAUAUACAUGAGGAUCACCCAUGUGACUGACUAUGCUAGAAAUAGCAUGUAUAGAAGGCUGCUCUGACA | – | – | 85 | 223
45 | GUAGCUACUAUUAUACAUGAGGAUCACCCAUGUUACAUGUGUAAGGAUAUUGAAGUUAUUAUUAUCAAGAAGGUACUAUGCUAC | 16.2 | 9.54 | – | –
46 | AGUAAGAUGCAGAAGGUGUCAGCGAGAGCUACGACAUGAGGAUCACCCAUGUACUAGGUAGAGUACAAGGAUAUGCAUCUUACA | 324 | 24.6 | – | –
47 | CUUAAAGACGAGAAGGCUGAUUUGACAUGAGCGUCAGCCGUGUAACAUGAGGAUCACCCAUGUGCGGAGGAUAUUGAUCUUGAG | 12.3 | 13.9 | – | –
48 | GGGUACAUCGGAGGAUAUCAUGUAAAUACAUGAGGAUCACCCAUGUCGAUGGAGACAUCGGAGAUUGAGAAGGCCGAUGUACAG | 146 | 8.38 | – | –
49 | AAGAUGCGGGUAGGAUAUGGGAAUUAAUAAAGACCAGAAGGACUGGUCACACAACAUGAGGAUCACCCAUGUGUGUGUAGUGAA | – | – | 12.4 | 10.9
50 | GGUGCGUAUGUGAGGAUAUGCUGGUCCUUGGAUCUGCAGAAGGCACAUGAGGAUCACCCAUGUGGUGUCGUACC | – | – | 356 | 28.5
51 | AUAAAACAUGAGGAUCACCCAUGUCAGGAUAUACCAUUCCCAUGCCAGCAUUAAAAUGGUAGAAGGGACAUGGC | – | – | 49.2 | 27.2
52 | GGAUCAUAUGUUAGGAUAUGCUGGACCUUGGUUCAGCAGAAGGGACAUGAGGAUCACCCAUGUCAUGUCGAUCC | – | – | 21 | 22.3
53 | CGCUACACCCAGAAGGACAUGAGGAUCACCCAUGUAGGAUAUGGGAGACACAGUCCCAUGUAGAGAAAUUACGCUAGUGUAGCG | – | 79 | – | –
54 | GUAGCUAUCGGAGGAUAUUCAUACGGGAAACGGACAUGAGGAUCACCCAUGUGGCGAAAGCCUUGGGAGAAGGCCGAUAGCUAC | 37.4 | 8.89 | – | –
55 | GCGAUGAUCGAGAAGGCCACUACAUGAGGAUCACCCAUGUCGUGGUGUAUUGGAGGAUAUCGAUCGGCGUCUCAUGAGGACAUA | – | – | 4.65 | 5.78
56 | AGAAUUGUAGGAUAUACAUGAGGAUCACCCAUGUGGGAGGUGGAGCAUACAAGACGAGGUAGAAGGACAACGAC | – | – | 92.3 | 91.9
